RGS4 block: inhibitors of human RGS4 | hit rate 0.45% among 310,000 | HEK293 M3R/RGS4 inducible, Fluo-4 calcium flux; hits give high values; triggered by carbachol at its EC20 | B-score at 10 µM;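 active = B-score, a plate-corrected calcium signal, over three deviations above library mean, with baseline fluorescence within five deviations of library mean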;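 also: RGS4 expression induced by doxycycline in cells with stable M3 receptor; B-score is computed from the integrated fluorescence ratio over baseline after carbachol; higher B-score means a larger calcium signal and so more RGS4 inhibition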
Target sequence (P49798 whole entry, looked up): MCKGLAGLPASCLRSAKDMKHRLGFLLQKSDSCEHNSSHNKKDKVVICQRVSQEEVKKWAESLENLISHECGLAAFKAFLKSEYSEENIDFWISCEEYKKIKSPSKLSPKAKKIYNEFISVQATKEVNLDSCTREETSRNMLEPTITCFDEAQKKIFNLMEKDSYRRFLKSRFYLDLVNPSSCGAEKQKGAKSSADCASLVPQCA
RGS4 pot: potentiators or activators of RGS4; HEK293 M3R/inducible RGS4, carbachol calcium flux Fluo4; hits give low values; B-score at 10 µM; hit rate 0.92% among 310,000; AID 463111;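 active = B-score of the integrated calcium signal more than 4 SD below the library mean, with starting fluorescence not abnormally high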;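 also: negative B-score means reduced calcium response which marks RGS4 activation or potentiation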
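Reagent: ECmax carbachol challenge; Test system: M3R-expressing HEK293 line, RGS4 induced by doxycycline; Schedule: overnight RGS4 induction, 30 min dye load 37 °C, 20 min compound RT; Detection: calcium dye Fluo4 fluorescence; Read-out: Agonist-evoked peak-minus-minimum fluorescence over baseline, integrated ratio, B score.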
MrgX1 allo act: allosterically activates human MrgX1 receptor signaling. Q96LB2. hit rate 0.63% among 310,000. MrgX1-HEK293, Fluo-4 calcium flux, FDSS; hits give high values. B-score at 10 µM. AID 588675;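 active = plate-corrected calcium response at least 3 library SD above typical, normal starting fluorescence, not activating the receptor alone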;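 also: compound read alongside a low EC10 to EC30 dose of BAM8-22 agonist; peak minus trough fluorescence over baseline measured at the second addition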
Target sequence (Q96LB2 whole entry, looked up): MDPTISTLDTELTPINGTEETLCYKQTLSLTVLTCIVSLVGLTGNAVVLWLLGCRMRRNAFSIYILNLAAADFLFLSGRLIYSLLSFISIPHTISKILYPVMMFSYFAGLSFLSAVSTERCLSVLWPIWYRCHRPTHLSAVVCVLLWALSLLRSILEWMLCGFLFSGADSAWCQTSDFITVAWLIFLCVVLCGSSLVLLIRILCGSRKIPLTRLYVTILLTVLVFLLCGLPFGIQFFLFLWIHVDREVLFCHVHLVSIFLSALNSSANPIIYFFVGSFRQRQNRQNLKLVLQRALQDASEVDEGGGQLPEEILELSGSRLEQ
MrgX1 antag: antagonists of human MrgX1 receptor; Q96LB2; MRGX1-HEK293 calcium flux, Fluo-4, BAM8-22 antagonism; hits give low values; B-score at 10 µM; hit rate 1.3% among 310,000; AID 588676;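 active = calcium-response B-score plate-corrected more than 3 library SD below zero, starting fluorescence within 5 deviations, no agonist response on first addition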;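 also: peak minus trough fluorescence over baseline after final BAM8-22 challenge near maximal dose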
MrgX1 agonist: agonists of human MrgX1 receptor; hit rate 0.44% among 310,000; MrgX1-HEK293 cells, Fluo-4 calcium fluorescence, agonist mode; hits give high values; B-score at 10 µM;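 active = calcium response B-score plate-corrected fluorescence ratio at least 3 library SD, with starting fluorescence B-score inside 5 SD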
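Material: MrgX1-expressing HEK293 cells; input: 15,000 cells per well; doses: test compound given as first of three sequential additions; schedule: overnight plating before 1 h dye loading; technique: Fluo-4 NW calcium-flux fluorescence, kinetic read; evaluation: baseline-normalised fluorescence change ratio, B-scored; control set: plate-wise positive and negative controls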
Active calls of the source: *; i = inactive; . = no result shown. A selection: hits, their analogues and other compounds. The true share with any hit is near 3.5%.

SMILES	RGS4 block	RGS4 pot	MrgX1 allo act	MrgX1 antag	MrgX1 agonist
COc1cccc(C(=O)C2CCCN(CC3=Cc4cc(OC)ccc4OC3)C2)c1 (stereo not drawn)	i	-7*	i	i	i
CC(C)C[C@H]1CN=C(Nc2ccccc2)N1CC1CCC(C(C)(C)C)CC1 (stereo partly drawn)	.	.	6.9*	i	i
O=C(NC(NC(=S)Nc1ccc(Cl)cc1Cl)C(Cl)(Cl)Cl)c1cccc([N+](=O)[O-])c1 (stereo not drawn)	i	-7.2*	i	i	i
O=C(/C=C/c1ccc(F)cc1)NC(=S)NNC(=O)[C@H]1C[C@@H]1c1ccccc1	i	i	i	i	43*
COCc1c(Br)c(C)nc(OCC(=O)N/N=C/c2cc(C)n(-c3ccc([N+](=O)[O-])cc3)c2C)c1C#N	i	-7.9*	i	i	i
CN1CCC(=C(c2ccccc2)c2ccc(Br)cc2)CC1	i	-7.7*	i	i	i
CCN1CCN(Cc2ccc(NC(=O)c3ccc(C)c(/C=C/c4cnc(Nc5cc(N6CCNCC6)nc(C)n5)cn4)c3)cc2C(F)(F)F)CC1	i	i	i	i	27*
CN(C)CCCN(C(=O)c1ccc(S(=O)(=O)N(C)C)cc1)c1nc2cc3c(cc2s1)OCO3	i	i	i	i	i
CC(C)CN(C(=O)COC(=O)c1ccccn1)c1c(N)n(Cc2ccccc2)c(=O)[nH]c1=O	i	i	i	i	i
CSc1cc(-c2ccccc2)n(C)c(=O)c1C#N	i	i	i	i	i
CCCc1cc(=O)n2[nH]c(NCc3ccccc3Cl)nc2n1	i	i	i	i	i
COc1ccc(Nc2nc(-c3ccc4c(c3)NC(=O)CO4)cs2)cc1	i	i	i	i	i
Cc1ccc2oc(-c3cccc(NC(=S)NC(=O)c4cccs4)c3)nc2c1	i	i	i	i	i
COCCCNC(=S)N1CCN(c2nc(-c3ccc(F)cc3)cs2)CC1	i	i	i	i	i
Cc1ccc(CCNC(=O)Cn2ccc3cc(S(=O)(=O)N4CCCC4)ccc32)cc1	i	i	i	i	i
CCc1nn2c(=O)cc(COc3ccc(/C=C4\C(=N)N5N=C(C)SC5=NC4=O)cc3)nc2s1	i	i	9.4*	-4.5*	i
CCN(CCCC(=O)c1ccc(F)cc1)CCc1ccccc1	i	-7.1*	i	i	i
CCOC(=O)C1=C(C)N=c2s/c(=C\c3ccc(O)c([N+](=O)[O-])c3)c(=O)n2C1c1ccccc1OC (stereo not drawn)	i	i	i	-4.6*	i
CS(=O)(=O)c1ccccc1-c1nnc(NC(=O)c2ccc(S(=O)(=O)N3CCCC3)cc2)o1	i	i	i	i	i
O=C(COC(=O)C12CC3CC(CC(C3)C1)C2)Nc1ccc([N+](=O)[O-])cc1Cl	i	i	i	-6.6*	i
CCCc1cc(-c2n[nH]c(=S)n2CC)cs1	i	i	i	i	i
Cc1ccc(OCc2cc(C(=O)NC3CCc4ccccc43)no2)cn1 (stereo not drawn)	i	i	i	-4.7*	i
COc1ccc2c(=O)c(-c3ccccc3C)c(C)oc2c1	i	i	9.3*	i	i
CSCCC(NS(=O)(=O)/C=C/c1ccccc1)C(=O)NCCc1ccc(S(N)(=O)=O)cc1 (stereo not drawn)	i	i	i	i	i
Cc1cc(-c2ccc(C(C)C)c(S(=O)(=O)N3CCOc4ccccc43)c2)on1	i	i	i	i	i
SMILES	RGS4 block	RGS4 pot	MrgX1 allo act	MrgX1 antag	MrgX1 agonist
COc1cc(NS(=O)(=O)c2ccc3c(c2)C(C)(C)C(=O)N3C)cc(OC)c1	i	i	i	i	i
CCC(C)(C)NC(=O)C(c1ccc(F)cc1)N(Cc1cccs1)C(=O)c1cnccn1 (stereo not drawn)	i	i	i	-5.3*	i
CN(Cc1ccccc1)S(=O)(=O)c1ccc(S(=O)(=O)N(Cc2ccc(F)cc2)C2CCCC2)cc1	i	i	i	-4.6*	i
Cn1c2ccccc2c2cc(/C=N/NC(=O)c3cc(O)ccc3O)ccc21	i	-9*	i	i	i
COc1ccc(OCc2cc(C(=O)NC(C)Cc3cnccn3)no2)c(Cl)c1 (stereo not drawn)	i	i	i	i	i
Cc1cc(C)cc(-n2c(C)cc(/C=C3\C(=N)N4N=C(CC(C)C)SC4=NC3=O)c2C)c1	i	-7.8*	i	i	i
CC(OC(=O)CCCC(=O)Nc1ccc(F)cc1)C(=O)c1ccccc1 (stereo not drawn)	i	i	i	i	i
CCN1/C(=C/C=C/C=C/C=C/c2sc3ccccc3[n+]2CC)Sc2ccccc21	i	i	i	-5.1*	i
Cc1cccc(-n2c(C)nc3cc(C(=O)N4CCOCC4)ccc32)c1	i	i	i	i	i
Cc1ccc2cc(C=O)c(Cl)nc2c1	i	i	7.3*	i	i
Cc1cccc(NC(=O)CSc2nc(N)cc(N)n2)c1	i	i	i	i	i
O=S1(=O)c2ccccc2N=NN1Cc1ccc(Cl)c(Cl)c1	i	i	i	i	29*
O=c1cc(N2CCCCC2)c(-c2ccccc2)nn1Cc1ccccc1Cl	i	-7.1*	i	i	i
CC(OC(=O)c1ccc(Cl)c(S(=O)(=O)N2CCOCC2)c1)C(=O)Nc1ccc(S(N)(=O)=O)cc1 (stereo not drawn)	i	i	i	i	i
Nc1nc(C23CC4CC(CC(Cl)(C4)C2)C3)cs1	i	i	i	i	i
N=C1c2ccccc2CN1c1ccc(N2CCOCC2)c(S(=O)(=O)Nc2ccc(Cl)cc2)c1	i	i	i	i	i
CCOc1ccc(N(CC(=O)N2CCCCCC2)S(=O)(=O)c2ccc(F)cc2)cc1	i	i	i	i	i
Cc1cc(OC(C)C(=O)N2CCN(c3ccc(F)cc3)CC2)c2c(C)cc(=O)oc2c1 (stereo not drawn)	i	i	i	i	i
C/C(=N\NC(=O)c1c[nH]c2ccccc12)c1ccccn1	i	i	i	i	i
Cc1ccc2nc(N3CCN(c4cccc(C)c4C)CC3)c3nnnn3c2c1	i	i	i	i	i
O=C(COC(=O)c1ccc(Cl)nc1)Nc1cccnc1Cl	i	i	i	i	i
Cc1ccc(NC(=O)C2CCCN(S(=O)(=O)c3ccc4[nH]c(=O)ccc4c3)C2)c(C)c1 (stereo not drawn)	i	i	i	i	i
Cc1ccc(C(=O)NCC(c2ccc(F)cc2)N2CCOCC2)cc1 (stereo not drawn)	i	i	i	i	i
COc1ccc(NC(=O)/C=C/c2ccc(Br)o2)cn1	i	i	i	-7.2*	i
Cc1oc(C)c2c(=O)ccc3c(c12)OC(N)=C(C#N)C3c1ccccc1 (stereo not drawn)	i	i	i	i	49*
Cc1ccc(-c2nc(CSc3nc4ccccc4c(=O)n3C)cs2)cc1	i	-7*	i	i	i
O=C(O)c1ccc(S(=O)(=O)N2CCC(NC(=O)C3CCCCC3)CC2)cc1	i	i	i	i	i

Assay outcomes deposited in PubChem BioAssay by Johns Hopkins Ion Channel Center.
